Article PMC3461514 (The Journal of Cell Biology, 2012)

T1: Rap1 (Homo sapiens, UniProt P62834, G12V)
T1 sequence (P62834 1-184 G12V): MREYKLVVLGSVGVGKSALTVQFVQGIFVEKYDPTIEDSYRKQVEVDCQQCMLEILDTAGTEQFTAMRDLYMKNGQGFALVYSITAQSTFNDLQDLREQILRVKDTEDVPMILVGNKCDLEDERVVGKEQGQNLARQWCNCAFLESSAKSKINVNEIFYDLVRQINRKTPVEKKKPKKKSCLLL

B1: GST-KRIT1 F123(R452E) (protein)
chain: EKVRIYRMDGSYRSVELKHGNNTTVQQIMEGMELSQETQQYFTIWICSENLSLQLKPYHKPLQHVRDWPEILAELTNLDPQRETPQLFLRRDVRLPLEVEKQIEDPLAILILFDEARYNLLKGFYTAPDAKLITLASLLLQIVYGNYESKKHKQGFLNEENLKSIVPVTKLKSKAPHWTNRILHEYKNLSTSEGVSKEMHHLQRMFLQNCWEIPTYGAAFFTGQIFTKASPSNHKVIPVYVGVNIKGLHLLNMETKALLISLKYGCFMWQLGDTDTCFQIHSMENKMSFIVHTKQAGLVVKLLMKLNGQLMPTER
modifications: left off: GST, end not stated, kept
B2: KRIT1(L717,721A): human KRIT1 Leu717/Leu721 to Ala mutant, used as FERM domain or full-length protein (protein)
chain: EKVRIYRMDGSYRSVELKHGNNTTVQQIMEGMRLSQETQQYFTIWICSENLSLQLKPYHKPLQHVRDWPEILAELTNLDPQRETPQLFLRRDVRLPLEVEKQIEDPLAILILFDEARYNLLKGFYTAPDAKLITLASLLLQIVYGNYESKKHKQGFLNEENLKSIVPVTKLKSKAPHWTNRILHEYKNLSTSEGVSKEMHHLQRMFLQNCWEIPTYGAAFFTGQIFTKASPSNHKVIPVYVGVNIKGLHLLNMETKALLISLKYGCFMWQLGDTDTCFQIHSMENKMSFIVHTKQAGAVVKALMKLNGQLMPTER
modifications: left off: GST, end not stated, kept

Tests used:
Rap1 = molecular target: T1, Rap1; experiment: Pull-down of HA-Rap1V12 from HEK293 cell lysates by GST-KRIT1 F123 variants; type: binding
Summary of the method: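 HEK293 cells were transfected (Lipofectamine Plus) with HA-Rap1A(G12V) cDNA, then lysed after 24 h in cold 50 mM Tris-HCl pH 7.4, 150 mM NaCl, 0.5% NP-40, 5 mM MgCl2 plus protease inhibitors. Bead-immobilized GST-KRIT1 FERM variants (WT or L717,721A; 10 µg) were incubated with 350 µg clarified lysate overnight at 4°C. Beads were washed, run on 4–20% SDS-PAGE and immunoblotted with monoclonal anti-HA (1:4,000).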

HEG1-C19 peptide = HEG1-C19 peptide (Homo sapiens, UniProt Q9ULI3); experiment: Affinity chromatography of KRIT1 FERM variants on HEG1-C19 peptide matrix; type: binding; settings: GFP-KRIT1 FERM from HEK293 cell lysates
Summary of the method: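 Pull-down: human HEG1 C19 cytoplasmic tail model protein (His6, N-terminal in vivo biotinylation tag, E. coli-expressed) immobilized on beads; 10 µg added to 350 µg clarified lysate of HEK293 transfected 24 h with GFP-KRIT1 FERM WT or L717,721A; lysis in 50 mM Tris-HCl pH 7.4, 150 mM NaCl, 0.5% NP-40, 5 mM MgCl2 plus protease inhibitors; 4°C overnight; washed, 4–20% SDS-PAGE, anti-GFP immunoblot; three experiments.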

Molecule	interaction with Rap1 (Rap1)	binding to the HEG1-C19 peptide (HEG1-C19 peptide)
B1	does not bind to Rap1	–
B2	–	markedly reduced binding
